Laboratory results taken from ChEMBL document CHEMBL4118152, “Discovery of Potent and Selective Periphery-Restricted Quinazoline Inhibitors of the Cyclic Nucleotide Phosphodiesterase PDE1” (J Med Chem, 2018).

Assays:
[1] = biological target: Dual specificity calcium/calmodulin-dependent 3',5'-cyclic nucleotide phosphodiesterase 1A (Homo sapiens, UniProt P54750); test: Inhibition of full length recombinant human PDE1A using 3',5'-[3H]cAMP as substrate after 30 mins by scintillation proximity assay
Chain of Dual specificity calcium/calmodulin-dependent 3',5'-cyclic nucleotide phosphodiesterase 1A (P54750 whole entry): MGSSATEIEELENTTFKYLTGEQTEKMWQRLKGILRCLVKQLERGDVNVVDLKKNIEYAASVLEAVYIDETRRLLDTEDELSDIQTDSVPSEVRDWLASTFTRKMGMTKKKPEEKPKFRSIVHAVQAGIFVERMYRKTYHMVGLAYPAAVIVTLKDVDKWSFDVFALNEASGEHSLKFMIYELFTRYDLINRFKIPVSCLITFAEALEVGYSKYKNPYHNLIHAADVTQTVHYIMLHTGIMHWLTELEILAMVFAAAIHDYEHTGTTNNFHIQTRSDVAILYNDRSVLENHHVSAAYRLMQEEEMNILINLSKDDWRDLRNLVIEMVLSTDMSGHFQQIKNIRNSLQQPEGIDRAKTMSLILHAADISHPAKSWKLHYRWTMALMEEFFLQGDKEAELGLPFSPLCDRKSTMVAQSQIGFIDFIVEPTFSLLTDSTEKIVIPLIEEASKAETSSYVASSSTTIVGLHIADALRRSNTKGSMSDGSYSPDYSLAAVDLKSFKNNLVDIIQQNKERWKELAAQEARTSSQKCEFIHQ
How it was run: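 Human recombinant enzymes; substrate held below 1/3 of Km. IC50 reported as mean ± SEM of at least 3 determinations.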

[2] = biological target: 3',5'-cyclic-AMP phosphodiesterase 7B (Homo sapiens, UniProt Q9NP56); test: Inhibition of full length recombinant human PDE7B using 3',5'-[3H]cAMP as substrate after 30 mins by scintillation proximity assay
Chain of 3',5'-cyclic-AMP phosphodiesterase 7B (Q9NP56 whole entry): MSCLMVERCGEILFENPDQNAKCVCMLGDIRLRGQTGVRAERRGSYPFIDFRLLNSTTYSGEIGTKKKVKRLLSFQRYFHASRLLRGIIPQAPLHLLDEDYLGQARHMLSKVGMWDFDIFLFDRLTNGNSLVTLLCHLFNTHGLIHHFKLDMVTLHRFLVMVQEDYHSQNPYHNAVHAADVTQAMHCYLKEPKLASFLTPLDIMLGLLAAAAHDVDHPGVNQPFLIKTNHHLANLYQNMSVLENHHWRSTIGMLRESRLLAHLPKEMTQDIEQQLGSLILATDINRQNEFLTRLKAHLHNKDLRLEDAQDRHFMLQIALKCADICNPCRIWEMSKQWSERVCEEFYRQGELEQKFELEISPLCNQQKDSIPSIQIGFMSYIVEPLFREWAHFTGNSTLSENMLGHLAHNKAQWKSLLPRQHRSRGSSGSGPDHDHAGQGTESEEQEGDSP
How it was run: (§1)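 Enzymes were human except PDE6A, which was bovine. Each was assayed with cAMP or cGMP substrate, as appropriate to the enzyme, at concentrations below 1/3 of Km. IC50 values are mean ± SEM from n = 3 or more.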

[3] = biological target: Dual 3',5'-cyclic-AMP and -GMP phosphodiesterase 11A (Homo sapiens, UniProt Q9HCR9); test: Inhibition of full length recombinant human PDE11A4 using 3',5'-[3H]cGMP as substrate after 30 mins by scintillation proximity assay; how it was run: as §1
Chain of Dual 3',5'-cyclic-AMP and -GMP phosphodiesterase 11A (Q9HCR9 whole entry): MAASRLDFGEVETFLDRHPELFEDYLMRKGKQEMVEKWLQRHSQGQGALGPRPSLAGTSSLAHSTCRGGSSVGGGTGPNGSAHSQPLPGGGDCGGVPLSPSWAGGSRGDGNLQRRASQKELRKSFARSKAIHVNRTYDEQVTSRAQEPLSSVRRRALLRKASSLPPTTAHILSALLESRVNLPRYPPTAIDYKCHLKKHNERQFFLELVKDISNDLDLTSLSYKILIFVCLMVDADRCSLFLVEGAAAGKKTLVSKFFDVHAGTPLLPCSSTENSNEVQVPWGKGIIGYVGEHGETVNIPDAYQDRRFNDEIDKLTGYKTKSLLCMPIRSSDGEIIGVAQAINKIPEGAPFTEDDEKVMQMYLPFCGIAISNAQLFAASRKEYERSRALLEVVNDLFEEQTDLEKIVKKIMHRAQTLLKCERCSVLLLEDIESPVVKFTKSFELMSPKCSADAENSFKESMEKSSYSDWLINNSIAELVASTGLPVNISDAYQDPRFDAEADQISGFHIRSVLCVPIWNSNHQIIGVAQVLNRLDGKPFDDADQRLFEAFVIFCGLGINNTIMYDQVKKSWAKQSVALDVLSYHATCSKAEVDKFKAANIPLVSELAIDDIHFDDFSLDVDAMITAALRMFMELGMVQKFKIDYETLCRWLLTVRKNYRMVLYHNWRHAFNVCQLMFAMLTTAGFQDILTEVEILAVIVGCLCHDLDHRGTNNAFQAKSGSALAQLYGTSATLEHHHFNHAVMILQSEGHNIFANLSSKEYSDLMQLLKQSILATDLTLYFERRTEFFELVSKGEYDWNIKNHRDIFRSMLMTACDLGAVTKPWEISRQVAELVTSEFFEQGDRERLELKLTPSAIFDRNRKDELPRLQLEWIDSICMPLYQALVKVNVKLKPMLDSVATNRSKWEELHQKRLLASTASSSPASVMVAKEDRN

[4] = species: Homo sapiens; test: Selectivity ratio of IC50 for full length recombinant human PDE4D3 to IC50 for full length recombinant human PDE1B1
How it was run: (§2)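 IC50s were measured against recombinant PDEs, all human except PDE6A (bovine). Each enzyme was given its appropriate cAMP or cGMP substrate at below 1/3 of its Km. IC50s are the mean of n = 3 or more. The selectivity ratio is the IC50 for the other PDE divided by the IC50 for PDE1B1 or PDE1A.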

[5] = species: Homo sapiens; test: Selectivity ratio of IC50 for full length recombinant human PDE7B to IC50 for full length recombinant human PDE1B1; how it was run: as §2
[6] = species: Homo sapiens; test: Selectivity ratio of IC50 for full length recombinant human PDE10A1 to IC50 for full length recombinant human PDE1B1; how it was run: as §2
[7] = species: Homo sapiens; test: Selectivity ratio of IC50 for full length recombinant human PDE4D3 to IC50 for full length recombinant human PDE1A; how it was run: as §2
[8] = species: Homo sapiens; test: Selectivity ratio of IC50 for full length recombinant human PDE5A1 to IC50 for full length recombinant human PDE1A; how it was run: as §2
[9] = species: Homo sapiens; test: Selectivity ratio of IC50 for full length recombinant human PDE7B to IC50 for full length recombinant human PDE1A; how it was run: as §2
[10] = species: Homo sapiens; test: Selectivity ratio of IC50 for full length recombinant human PDE9A1 to IC50 for full length recombinant human PDE1A; how it was run: as §2
[11] = Fraction unbound in Wistar Hannover rat plasma at 1 mg/kg, sc measured at 1 hr post dose by LC-MS/MS analysis; format: ADME, organism-based; settings: in vivo
[12] = Fraction unbound in Wistar Hannover rat brain at 1 mg/kg, sc measured at 0.5 hrs post dose by LC-MS/MS analysis; format: ADME, organism-based; settings: in vivo
[13] = Fraction unbound in Wistar Hannover rat brain at 1 mg/kg, sc measured at 4 hrs post dose by LC-MS/MS analysis; format: ADME, organism-based; settings: in vivo, BLD = below limit of detection
[14] = Ratio of fraction unbound in Wistar Hannover rat brain to plasma at 1 mg/kg, sc measured at 0.5 hrs post dose by LC-MS/MS analysis; format: ADME, organism-based; settings: in vivo
[15] = Ratio of fraction unbound in Wistar Hannover rat brain to plasma at 1 mg/kg, sc measured at 1 hr post dose by LC-MS/MS analysis; format: ADME, organism-based; settings: in vivo
[16] = Ratio of drug uptake in cerebrospinal fluid to fraction unbound in plasma in Wistar Hannover rat at 1 mg/kg, sc measured at 1 hr post dose by LC-MS/MS analysis; format: ADME, organism-based, CSF/Plasma; settings: in vivo
[17] = biological target: 5-hydroxytryptamine receptor 7 (Homo sapiens) (UniProt P34969); test: Inhibition of human 5-HT7 receptor at 10 uM relative to control
[18] = biological target: Angiotensin-converting enzyme (Homo sapiens) (UniProt P12821); test: Inhibition of human angiotensin converting enzyme at 10 uM relative to control
Chain of Angiotensin-converting enzyme (Homo sapiens) (P12821 whole entry): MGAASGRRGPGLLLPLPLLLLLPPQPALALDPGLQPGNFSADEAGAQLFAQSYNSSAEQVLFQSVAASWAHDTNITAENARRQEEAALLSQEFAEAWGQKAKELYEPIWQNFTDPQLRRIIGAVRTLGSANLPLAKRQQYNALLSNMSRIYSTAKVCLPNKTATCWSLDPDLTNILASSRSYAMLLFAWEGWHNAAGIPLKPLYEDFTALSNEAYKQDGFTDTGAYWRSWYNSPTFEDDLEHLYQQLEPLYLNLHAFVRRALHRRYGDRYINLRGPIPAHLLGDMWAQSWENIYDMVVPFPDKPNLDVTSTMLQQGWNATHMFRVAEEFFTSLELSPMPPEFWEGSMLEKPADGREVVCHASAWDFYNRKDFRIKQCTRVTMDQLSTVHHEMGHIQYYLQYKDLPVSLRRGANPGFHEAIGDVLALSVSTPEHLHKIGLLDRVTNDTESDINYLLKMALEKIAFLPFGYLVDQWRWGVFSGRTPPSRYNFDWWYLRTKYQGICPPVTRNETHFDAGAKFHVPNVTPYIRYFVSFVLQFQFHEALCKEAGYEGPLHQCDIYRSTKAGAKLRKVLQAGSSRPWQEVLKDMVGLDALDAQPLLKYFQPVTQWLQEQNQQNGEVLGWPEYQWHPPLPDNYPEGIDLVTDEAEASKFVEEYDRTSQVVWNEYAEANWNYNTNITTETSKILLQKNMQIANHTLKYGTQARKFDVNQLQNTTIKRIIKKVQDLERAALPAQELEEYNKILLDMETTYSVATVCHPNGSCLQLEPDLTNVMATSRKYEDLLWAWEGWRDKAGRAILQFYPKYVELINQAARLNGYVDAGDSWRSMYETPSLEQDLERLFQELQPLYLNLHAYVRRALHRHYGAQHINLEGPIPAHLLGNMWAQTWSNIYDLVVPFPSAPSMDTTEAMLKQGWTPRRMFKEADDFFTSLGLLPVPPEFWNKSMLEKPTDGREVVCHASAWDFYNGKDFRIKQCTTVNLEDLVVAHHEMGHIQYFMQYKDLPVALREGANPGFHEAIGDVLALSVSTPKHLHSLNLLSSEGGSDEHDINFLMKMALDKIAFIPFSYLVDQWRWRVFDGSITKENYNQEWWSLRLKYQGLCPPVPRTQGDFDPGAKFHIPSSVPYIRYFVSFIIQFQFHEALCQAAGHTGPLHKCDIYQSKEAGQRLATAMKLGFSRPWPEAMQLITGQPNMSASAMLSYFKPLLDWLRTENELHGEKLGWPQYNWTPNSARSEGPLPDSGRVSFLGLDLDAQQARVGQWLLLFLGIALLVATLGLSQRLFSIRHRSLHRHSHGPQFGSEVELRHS

[19] = biological target: Angiotensin-converting enzyme (Homo sapiens) (UniProt P12821); test: Inhibition of recombinant human Acetylcholinesterase using acetylthiocholine as substrate at 10 uM after 30 mins by spectrophotometric method relative to control
[20] = biological target: Type-1 angiotensin II receptor (Homo sapiens) (UniProt P30556); test: Inhibition of human angiotensin 1 receptor at 10 uM relative to control
[21] = biological target: Cannabinoid receptor 2 (Homo sapiens) (UniProt P34972); test: Inhibition of human Cannabinoid CB2 receptor at 10 uM relative to control
[22] = biological target: High affinity choline transporter 1 (Homo sapiens) (UniProt Q9GZV3); test: Displacement of [3H]hemicholinium-3 from recombinant human Choline Transporter at 10 uM after 60 mins by scintillation counting analysis relative to control
[23] = biological target: D(2) dopamine receptor (Homo sapiens) (UniProt P14416); test: Inhibition of dopamine D2 receptor (unknown origin) at 10 uM relative to control
Chain of D(2) dopamine receptor (Homo sapiens) (P14416 whole entry): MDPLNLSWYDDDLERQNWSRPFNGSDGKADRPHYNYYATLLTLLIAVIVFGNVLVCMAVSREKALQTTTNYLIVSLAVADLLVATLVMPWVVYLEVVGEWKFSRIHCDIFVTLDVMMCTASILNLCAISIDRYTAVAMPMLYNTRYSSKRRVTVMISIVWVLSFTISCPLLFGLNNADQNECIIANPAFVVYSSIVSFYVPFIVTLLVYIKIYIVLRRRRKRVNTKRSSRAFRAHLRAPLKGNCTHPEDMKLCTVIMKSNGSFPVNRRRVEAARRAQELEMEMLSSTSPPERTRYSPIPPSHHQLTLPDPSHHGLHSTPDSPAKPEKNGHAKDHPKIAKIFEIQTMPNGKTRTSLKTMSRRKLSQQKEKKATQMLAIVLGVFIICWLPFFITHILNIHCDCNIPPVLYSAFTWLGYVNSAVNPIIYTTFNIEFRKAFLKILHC

[24] = biological target: Sodium-dependent dopamine transporter (Homo sapiens) (UniProt Q01959); test: Inhibition of dopamine transporter (unknown origin) at 10 uM relative to control
[25] = species: Homo sapiens; test: Inhibition of human endothelin receptor at 10 uM relative to control
[26] = biological target: Glucocorticoid receptor (Homo sapiens) (UniProt P04150); test: Inhibition of human glucocorticoid receptor at 10 uM relative to control
[27] = biological target: Histamine H3 receptor (Homo sapiens) (UniProt Q9Y5N1); test: Inhibition of human histamine H3 receptor at 10 uM relative to control
Chain of Histamine H3 receptor (Homo sapiens) (Q9Y5N1 whole entry): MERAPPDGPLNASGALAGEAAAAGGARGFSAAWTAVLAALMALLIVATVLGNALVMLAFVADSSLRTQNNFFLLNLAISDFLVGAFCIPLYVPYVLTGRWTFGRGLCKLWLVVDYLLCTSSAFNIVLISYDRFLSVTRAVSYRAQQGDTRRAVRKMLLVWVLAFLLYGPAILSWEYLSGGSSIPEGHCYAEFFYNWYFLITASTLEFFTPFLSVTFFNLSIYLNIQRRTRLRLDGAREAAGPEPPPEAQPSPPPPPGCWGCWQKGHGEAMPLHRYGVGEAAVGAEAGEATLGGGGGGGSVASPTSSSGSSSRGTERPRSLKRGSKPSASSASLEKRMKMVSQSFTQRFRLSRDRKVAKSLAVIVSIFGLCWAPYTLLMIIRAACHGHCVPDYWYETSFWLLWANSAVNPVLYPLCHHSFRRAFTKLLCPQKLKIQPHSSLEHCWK

[28] = biological target: Muscarinic acetylcholine receptor M1 (Homo sapiens) (UniProt P11229); test: Inhibition of human muscarinic M1 receptor at 10 uM relative to control
Chain of Muscarinic acetylcholine receptor M1 (Homo sapiens) (P11229 whole entry): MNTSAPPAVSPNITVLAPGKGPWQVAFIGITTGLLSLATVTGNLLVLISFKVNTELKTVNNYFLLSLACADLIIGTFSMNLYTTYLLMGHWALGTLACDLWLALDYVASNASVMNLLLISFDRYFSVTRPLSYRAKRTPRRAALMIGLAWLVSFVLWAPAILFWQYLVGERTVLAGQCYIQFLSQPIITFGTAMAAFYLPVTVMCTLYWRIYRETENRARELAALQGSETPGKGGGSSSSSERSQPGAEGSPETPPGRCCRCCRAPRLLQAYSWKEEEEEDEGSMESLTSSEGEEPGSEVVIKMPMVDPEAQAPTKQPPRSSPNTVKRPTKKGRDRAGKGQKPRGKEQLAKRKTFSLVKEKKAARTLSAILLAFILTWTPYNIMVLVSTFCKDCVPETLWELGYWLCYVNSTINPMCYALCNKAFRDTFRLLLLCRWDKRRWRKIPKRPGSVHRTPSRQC

[29] = biological target: Mu-type opioid receptor (Homo sapiens) (UniProt P35372); test: Inhibition of human mu opioid receptor at 10 uM relative to control
[30] = biological target: Vascular endothelial growth factor receptor 1 (Homo sapiens) (UniProt P17948); test: Inhibition of recombinant human VEGFR1 using Ulight-TK peptide as substrate at 10 uM after 15 mins in presence of ATP by LANCE method relative to control
[31] = biological target: 5-hydroxytryptamine receptor 6 (Homo sapiens) (UniProt P50406); test: Inhibition of human 5-HT6 receptor at 10 uM relative to control
[32] = biological target: Adenosine receptor A3 (Homo sapiens) (UniProt P0DMS8); test: Inhibition of human adenosine A3 receptor at 10 uM relative to control
Chain of Adenosine receptor A3 (Homo sapiens) (P0DMS8 whole entry): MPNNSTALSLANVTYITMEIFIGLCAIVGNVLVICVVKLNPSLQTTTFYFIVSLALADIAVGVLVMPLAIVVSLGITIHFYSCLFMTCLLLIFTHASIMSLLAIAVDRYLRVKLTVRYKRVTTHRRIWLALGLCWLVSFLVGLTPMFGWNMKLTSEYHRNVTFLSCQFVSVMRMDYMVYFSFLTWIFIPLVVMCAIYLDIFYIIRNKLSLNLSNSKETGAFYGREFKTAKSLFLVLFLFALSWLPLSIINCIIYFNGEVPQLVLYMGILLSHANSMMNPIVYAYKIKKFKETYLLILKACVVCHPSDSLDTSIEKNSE

[33] = biological target: Tyrosine-protein kinase ABL1 (Homo sapiens) (UniProt P00519); test: Inhibition of human ABL at 10 uM relative to control
[34] = biological target: Caspase-3 (Homo sapiens) (UniProt P42574); test: Inhibition of recombinant human Caspase-3 using benzyloxycarbonyl- Asp-Glu-Val-Asp-AFC as substrate at 10 uM after 60 mins by fluorimetric method relative to control
[35] = biological target: Substance-K receptor (Homo sapiens) (UniProt P21452); test: Inhibition of NK2 receptor (unknown origin) at 10 uM relative to control
[36] = biological target: MAO-A (Homo sapiens, UniProt P21397); test: Inhibition of human MAO-A at 10 uM relative to control
[37] = biological target: Urotensin-2 receptor (Homo sapiens) (UniProt Q9UKP6); test: Inhibition of human urotensin-2 receptor at 10 uM relative to control

`COc1ccc2c(N[C@@H](C)Cc3cc(C)[nH]n3)ncnc2c1OC` showed an IC50 [1] of 0.042 µM, an IC50 [2] of 41.3 µM and an IC50 [3] of 34.7 µM. For the same molecule, the Ratio IC50 [4] was 2890, the Ratio IC50 [5] was 4540 and the Ratio IC50 [6] was 45. The Ratio IC50 [7] was 626, the Ratio IC50 [8] was 1290 and the Ratio IC50 [9] was 983. For the same molecule, the Ratio IC50 [10] was greater than 4760, the “Cp(f)” value [11] was 120 nM and the “Drug uptake(free)” value [12] was 6 nM. For the same molecule, the “Drug uptake(free)” value [13] was “Bld”, the Ratio [14] was 0.04 and the Ratio [15] was 0.03. The Ratio [16] was 0.13, the inhibition [17] was less than 50% and the inhibition [18] was less than 50%. The inhibition [19] was less than 50%, the inhibition [20] was less than 50% and the inhibition [21] was less than 50%. The inhibition [22] was less than 50%, the inhibition [23] was less than 50% and the inhibition [24] was less than 50%. It also gave an inhibition [25] of less than 50%, an inhibition [26] of less than 50% and an inhibition [27] of less than 50%. For the same molecule, the inhibition [28] was less than 50%, the inhibition [29] was less than 50% and the inhibition [30] was less than 50%. The inhibition [31] was less than 50%, the inhibition [32] was less than 50% and the inhibition [33] was less than 50%. It also gave an inhibition [34] of less than 50%, an inhibition [35] of less than 50% and an inhibition at 10 µM [36] of less than 50%. The inhibition [37] was less than 50%.
